Active and inactive are the calls of the source. No cut-off for these calls is given here.
What was measured:
[1] = biological target: Arg-gingipain-1 proteinase (Porphyromonas gingivalis) (UniProt Q51816); test: Binding affinity to Arg-gingipain in total lcrude cell lysates of Porphyromonas gingivalis assessed as protein lebeling; conditions: tested as the 125I-labelled form
[2] = biological target: Lys-gingipain (Porphyromonas gingivalis (strain ATCC 33277 / DSM 20709 / JCM 12257)) (UniProt B2RLK2); test: Binding affinity to Lys-gingipain in total lcrude cell lysates of Porphyromonas gingivalis assessed as protein lebeling; conditions: tested as the 125I-labelled form
Cathepsin B = Cathepsin B (Rattus norvegicus, UniProt P00787); test: Binding affinity to cathepsin B in crude rat liver homogenates using [125I]DCG-04 based competition protein labeling by SDS-PAGE method; type: tissue-based
How it was run: (§1)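 Rat liver lysate (50 µg protein in 50 mM sodium acetate, 2 mM DTT, 5 mM MgCl2, pH 5.5) was preincubated with compound from 50 mM DMSO stocks for 30 min at room temperature. [125I]DCG-04 (10^6 c.p.m.) was then added for 45 min at room temperature. Bands were resolved by SDS-PAGE, imaged and quantified, and IC50 was taken from the linear portion of the signal versus inhibitor concentration plot.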

[3] = biological target: Cathepsin Z (Rattus norvegicus) (UniProt Q9R1T3); test: Binding affinity to cathepsin Z in crude rat liver homogenates using [125I]DCG-04 based competition protein labeling up to 50 uM by SDS-PAGE method; type: tissue-based; how it was run: as §1
[4] = biological target: T1, Pro-cathepsin H (Rattus norvegicus) (UniProt P00786); test: Binding affinity to cathepsin H in crude rat liver homogenates using [125I]DCG-04 based competition protein labeling up to 50 uM by SDS-PAGE method; type: tissue-based; how it was run: as §1
T1 sequence (whole entry): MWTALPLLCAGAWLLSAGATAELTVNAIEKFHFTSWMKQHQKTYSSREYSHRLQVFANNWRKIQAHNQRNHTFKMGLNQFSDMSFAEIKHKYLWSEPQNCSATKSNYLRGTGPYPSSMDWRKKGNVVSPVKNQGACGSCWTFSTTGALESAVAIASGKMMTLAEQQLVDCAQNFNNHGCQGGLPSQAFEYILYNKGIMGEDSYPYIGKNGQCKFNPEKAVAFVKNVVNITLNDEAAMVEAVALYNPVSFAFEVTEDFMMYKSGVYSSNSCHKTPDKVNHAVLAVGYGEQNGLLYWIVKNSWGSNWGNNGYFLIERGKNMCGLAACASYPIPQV

[5] = biological target: T2, Cathepsin J (Rattus norvegicus) (UniProt Q63088); test: Binding affinity to cathepsin J in crude rat liver homogenates using [125I]DCG-04 based competition protein labeling up to 50 uM by SDS-PAGE method; type: tissue-based; how it was run: as §1
T2 sequence (whole entry): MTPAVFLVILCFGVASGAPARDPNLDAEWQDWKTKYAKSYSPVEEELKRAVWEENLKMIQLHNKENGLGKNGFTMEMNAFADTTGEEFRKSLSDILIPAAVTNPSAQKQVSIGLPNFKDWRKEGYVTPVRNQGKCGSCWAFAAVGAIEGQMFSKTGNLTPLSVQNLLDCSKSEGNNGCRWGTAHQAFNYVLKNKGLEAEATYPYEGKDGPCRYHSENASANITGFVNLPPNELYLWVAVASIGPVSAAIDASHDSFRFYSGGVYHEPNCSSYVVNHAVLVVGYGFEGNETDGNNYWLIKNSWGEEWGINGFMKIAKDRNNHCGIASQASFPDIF

[6] = biological target: T3, Dipeptidyl peptidase 1 (Rattus norvegicus) (UniProt P80067); test: Binding affinity to cathepsin C in crude rat liver homogenates using [125I]DCG-04 based competition protein labeling up to 50 uM by SDS-PAGE method; type: tissue-based; how it was run: as §1
T3 sequence (whole entry): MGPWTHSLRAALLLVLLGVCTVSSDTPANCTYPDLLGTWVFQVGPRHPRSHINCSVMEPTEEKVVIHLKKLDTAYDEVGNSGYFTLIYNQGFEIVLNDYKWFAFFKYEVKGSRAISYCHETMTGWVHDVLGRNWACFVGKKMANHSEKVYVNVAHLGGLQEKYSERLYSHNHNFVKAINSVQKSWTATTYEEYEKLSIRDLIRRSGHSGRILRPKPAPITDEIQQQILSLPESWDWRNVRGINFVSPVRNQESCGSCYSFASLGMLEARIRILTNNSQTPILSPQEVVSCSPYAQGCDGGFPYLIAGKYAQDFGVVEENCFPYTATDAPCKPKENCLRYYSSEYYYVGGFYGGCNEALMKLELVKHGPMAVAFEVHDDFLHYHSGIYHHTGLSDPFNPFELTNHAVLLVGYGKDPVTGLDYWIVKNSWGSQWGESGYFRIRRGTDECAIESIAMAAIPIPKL

Cathepsin Z = Cathepsin Z (Rattus norvegicus, UniProt Q9R1T3); test: Binding affinity to cathepsin Z in crude rat liver homogenates using [125I]DCG-04 based competition protein labeling by SDS-PAGE method; type: tissue-based; how it was run: as §1
Pro-cathepsin H = biological target: T4, Pro-cathepsin H (Rattus norvegicus, UniProt P00786); test: Binding affinity to cathepsin H in crude rat liver homogenates using [125I]DCG-04 based competition protein labeling by SDS-PAGE method; type: tissue-based; how it was run: as §1
T4 sequence (P00786 whole entry): T1 sequence (whole entry)

Cathepsin J = biological target: T5, Cathepsin J (Rattus norvegicus, UniProt Q63088); test: Binding affinity to cathepsin J in crude rat liver homogenates using [125I]DCG-04 based competition protein labeling by SDS-PAGE method; type: tissue-based; how it was run: as §1
T5 sequence (Q63088 whole entry): T2 sequence (whole entry)

Dipeptidyl peptidase 1 = biological target: T6, Dipeptidyl peptidase 1 (Rattus norvegicus, UniProt P80067); test: Binding affinity to cathepsin C in crude rat liver homogenates using [125I]DCG-04 based competition protein labeling by SDS-PAGE method; type: tissue-based; how it was run: as §1
T6 sequence (P80067 whole entry): T3 sequence (whole entry)

[7] = biological target: T7, Procathepsin L (Rattus norvegicus) (UniProt P07154); test: Binding affinity to cathepsin L in crude rat liver homogenates assessed as protein labeling; type: tissue-based; conditions: tested as the 125I-labelled form
T7 sequence (whole entry): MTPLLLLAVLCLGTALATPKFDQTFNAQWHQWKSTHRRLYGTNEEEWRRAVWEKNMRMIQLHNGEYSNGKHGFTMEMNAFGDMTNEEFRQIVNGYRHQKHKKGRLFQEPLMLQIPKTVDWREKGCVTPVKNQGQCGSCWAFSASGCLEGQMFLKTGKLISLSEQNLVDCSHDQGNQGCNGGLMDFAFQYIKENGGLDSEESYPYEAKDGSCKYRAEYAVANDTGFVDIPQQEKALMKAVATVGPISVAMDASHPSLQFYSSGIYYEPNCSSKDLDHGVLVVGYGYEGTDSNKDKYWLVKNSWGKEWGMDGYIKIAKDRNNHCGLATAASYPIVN

[8] = biological target: Cathepsin B (Rattus norvegicus) (UniProt P00787); test: Binding affinity to cathepsin B in crude rat liver homogenates using [125I]DCG-04 based competition protein labeling up to 50 uM by SDS-PAGE method; type: tissue-based; how it was run: as §1

SMILES | IC50 (Cathepsin B) [µM] | inhibition [3] | IC50 (Pro-cathepsin H) [µM] | IC50 (Cathepsin J) [µM] | IC50 (Dipeptidyl peptidase 1) [µM] | further results
CC(=O)N[C@@H](CCCCNC(=O)CCCCC1SC[C@H]2NC(=O)N[C@@H]12)C(=O)N[C@@H](Cc1ccc(O)c(I)c1)C(=O)NCCCCCC(=O)N[C@@H](CCCCN)C(=O)COC(=O)c1c(C)cccc1C (stereo partly specified) | – | – | – | – | – | Activity [1]: Active; Activity [2]: Active
CC(=O)N[C@@H](CCCCNC(=O)CCCCC1SC[C@H]2NC(=O)N[C@@H]12)C(=O)N[C@@H](Cc1ccc(O)c(I)c1)C(=O)NCCCCCC(=O)N[C@@H](CCCNC(=N)N)C(=O)COC(=O)c1c(C)cccc1C (stereo partly specified) | – | – | – | – | – | Activity [1]: Active; Activity [2]: Active
Cc1cccc(C)c1C(=O)OCC(=O)[C@H](CCCN=C(N)N)NC(=O)[C@H](Cc1ccccc1)NC(=O)OCc1ccccc1 | 0.015 | – | – | – | – | –
CC(=O)N[C@@H](Cc1ccc(O)cc1)C(=O)N[C@@H](Cc1ccccc1)C(=O)N[C@@H](CCCNC(=N)N)C(=O)COC(=O)c1c(C)cccc1C | 0.0073 | – | 12 | 3.6 | 3.6 | IC50 (Cathepsin Z): 4.7 µM
CC(=O)N[C@@H](Cc1ccc(O)cc1)C(=O)N[C@@H](Cc1ccccc1)C(=O)NCC(=O)COC(=O)c1c(C)cccc1C | 0.22 | – | 7.9 | 6.4 | 6.4 | IC50 (Cathepsin Z): 39 µM
CC(=O)N[C@@H](CCCCNC(=O)CCCCC1SC[C@H]2NC(=O)N[C@@H]12)C(=O)N[C@@H](Cc1ccc(O)c(I)c1)C(=O)NCCCCCC(=O)N[C@@H](CC(C)C)C(=O)COC(=O)c1c(C)cccc1C (stereo partly specified) | – | – | – | – | – | Activity [7]: Active
COc1ccc(C(=O)OCC(=O)CNC(=O)[C@H](Cc2ccccc2)NC(=O)OCc2ccccc2)cc1 | – | inactive | – | – | – | inhibition [8]: inactive; inhibition [4]: inactive; inhibition [5]: inactive; inhibition [6]: inactive
CC(=O)N[C@@H](CCCCNC(=O)CCCCC1SC[C@H]2NC(=O)N[C@@H]12)C(=O)N[C@@H](Cc1ccc(O)c(I)c1)C(=O)NCCCCCC(=O)NCC(=O)COC(=O)c1c(C)cccc1C (stereo partly specified) | – | – | – | – | – | Activity [7]: Active
Cc1cccc(C)c1C(=O)OCC(=O)[C@H](CCCNC(=N)N)NC(=O)[C@H](Cc1ccccc1)NC(=O)OCc1ccccc1 | – | inactive | – | – | – | inhibition [4]: inactive; inhibition [5]: inactive; inhibition [6]: inactive
COc1ccc(C(=O)ONC(=O)CNC(=O)[C@H](Cc2ccccc2)NC(=O)OCc2ccccc2)cc1 | 1.2 | – | 6.6 | 8.3 | 8.3 | IC50 (Cathepsin Z): 1.5 µM

Now from value to compound, other results behind:

IC50 (Cathepsin B) [µM] | inhibition [3] | IC50 (Pro-cathepsin H) [µM] | IC50 (Cathepsin J) [µM] | IC50 (Dipeptidyl peptidase 1) [µM] | SMILES | further results
0.12 | inactive | – | – | – | Cc1cccc(C)c1C(=O)OCC(=O)CNC(=O)[C@H](Cc1ccccc1)NC(=O)OCc1ccccc1 | inhibition [4]: inactive; inhibition [5]: inactive; inhibition [6]: inactive
0.92 | inactive | 7.9 | 49 | 49 | Cc1cccc(C)c1C(=O)OCC(=O)CNC(=O)[C@H](CC(C)C)NC(=O)OCc1ccccc1 | –

Source: ChEMBL document CHEMBL1221168, “Activity-based probes that target diverse cysteine protease families” (Nat Chem Biol, 2005)
